Laboratory results published in ChEMBL document CHEMBL1124035, “1-Amino-substituted 4-methyl-5H-pyrido[4,3-b]indoles (gamma-carbolines) as tricyclic analogues of ellipticines: a new class of antineoplastic agents” (1988).
Active and inactive are the calls of the source. The calls are words filed in the database; no cut-off is given here.

Assays:
Mus musculus [1] = test: Antitumor activity against P388 leukemia in mice at a dose of 5 mg/kg administered intraperitoneally for 5 days; assay type: functional
How it was run: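 CDF1 hybrid male or female mice, 10 per group, were inoculated ip on day 0 with 10^6 viable P388 leukemia cells. Drug in distilled water was given ip (0.1 mL/10 g body weight) daily on days 1-5, with vehicle, 5-fluorouracil and BD 84 controls given the same way. T/C = median survival of treated/controls × 100; T/C > 128% counted as significant.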

Calf thymus DNA = test: Apparent DNA affinity constant; assay type: nucleic-acid assay; details: Bos taurus
How it was run: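 Apparent DNA affinity constant was measured by competition with ethidium bromide. Buffer was 20 mM Na2HPO4/NaH2PO4, 0.1 M NaCl, 1 mM EDTA, pH 7.4, with calf thymus DNA at 10 μg/mL. Values are given in 10^6 M⁻¹.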

L1210 = test: Ability to reduce the cell count to 50% in L1210 culture cells; assay type: functional; details: Mus musculus, read-out: ID50 (the source's name)
How it was run: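 L1210 cells in exponential growth in RPMI 1640 with 2 mM glutamine, penicillin/streptomycin and 10% FCS, 37 °C, 5% CO2. Drugs dissolved in distilled water were added to cells at 0.8 × 10^5 cells/mL for 48 h, then cells were counted. ID50 is the concentration halving cell proliferation versus controls, from regression of dose-response data; mean of two independent experiments.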

Mus musculus [2] = test: Antitumor activity against P388 leukemia in mice at a dose of 10 mg/kg administered intraperitoneally for 5 days; assay type: functional
How it was run: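 CDF1 hybrid male or female mice, 10 per group, were inoculated ip with 10^6 viable P388 cells on day 0. Drugs in distilled water were given ip (0.1 mL/10 g body weight) daily D1-5. Vehicle, 5-fluorouracil and BD 84 were given the same way. T/C = median survival day of treated / controls × 100; T/C > 128% was significant; cures counted at D60.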

Row | SMILES | T/C (Mus musculus [1]) | K aff (Calf thymus DNA) | IC50 (L1210) | T/C (Mus musculus [2])
1 | CCN(CC)CC(O)CNc1ncc(C)c2c1c1cc(O)ccc1n2C (configuration not stated) | inactive | 230000 M⁻¹ | 0.06 µM | Toxic
2 | COc1ccc2c(c1)c1c(NCC(C)CN(C)C)ncc(C)c1n2C (configuration not stated) |  | 150000 M⁻¹ | 1 µM | 
3 | CCN(CC)CCCCNc1ncc(C)c2c1c1cc(O)ccc1n2C |  | 350000 M⁻¹ | 0.31 µM | 
4 | CCN(CC)CCCCNc1ncc(C)c2c1c1cc(OC)ccc1n2C |  | 460000 M⁻¹ | 1.3 µM | 
5 | COc1ccc2c(c1)c1c(NCCCN3CCCC3)ncc(C)c1n2C |  | 300000 M⁻¹ | 0.5 µM | 
